Active and inactive are the calls of the source.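 How the source made its calls: active means GFP response above 150% of the DMSO control; inconclusive means fewer than 70 events counted in any yeast strain; inactive means the rest.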
Test: yeast TOR pathway reporter LAP4-GFP change – cell-based, cherry picks, flow cytometry, mother/daughter gates, confirmation (AID 2271);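 further: ratio of sample to DMSO plate mean so 100% equals DMSO level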
Conditions: S. cerevisiae LAP4-GFP strain, 3 h, at 10 µM, stronger effect = higher value, 100 means same as DMSO control
Method in brief: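 Test system: GFP-fusion yeast strain. Medium: synthetic complete (SC) yeast growth medium. Timing: 3 h treatment at 30 °C with rotation. Measured by: GFP by flow cytometry. Control set: positive rapamycin (400 ng/mL), negative DMSO.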

Row | Compound | GFP response relative to DMSO
1 | O=C(COc1ccccc1)N1CCN(c2ncnc3c2cnn3-c2ccccc2)CC1 | 104% (inactive)
2 | O=S(=O)(c1ccc(Oc2ccccc2)cc1)N1CCOCC1 | 96.2% (inactive)
3 | O=S(=O)(/N=C(/Nc1ccc(F)cc1F)c1ccc(Cl)cc1)c1ccccc1 | 96.5% (inactive)
4 | CC(=O)Nc1cccc(Oc2ccc(-c3noc(C)n3)cc2)c1 | 101% (inactive)
5 | C/C(=N/NC(=O)c1ccc(C(C)(C)C)cc1)c1ccccn1 | 231% (active)
6 | O=C(Sc1cccc2cccnc12)c1ccccc1Br | 151% (active)
7 | CCOc1cc(-c2nc3cc(C)ccn3c2NCC2CCCO2)ccc1O (centres undefined) | 88.2% (inactive)
8 | Oc1ccccc1/C=N/c1c(-c2ccco2)nc2ccccn12 | 93.8% (inactive)
9 | Cc1ccc(C2=NN(S(C)(=O)=O)C(c3ccc4c(c3)OCO4)C2)cc1 (centres undefined) | 116% (inactive)
10 | COc1ccccc1NC(=O)Cn1nnc(-c2ccccc2NC(=O)c2ccco2)n1 | 85.4% (inactive)
11 | Cc1ccc(C(=O)N/C(=C/c2ccco2)C(=O)N2CCOCC2)cc1 | 105% (inactive)
12 | COc1ccc(-c2cc3cc(C(=O)O)ccn3c2C(=O)c2ccccc2)cc1 | 107% (inactive)
13 | COc1ccccc1C(=O)NNC(=S)NC(=O)c1cccs1 | 225% (active)
14 | CC(=O)Oc1c(C)cc(Cl)cc1C(=O)Nc1ccc([N+](=O)[O-])cc1Cl | 91.2% (inactive)

Same assay, conditions: S. cerevisiae LAP4-GFP strain, 3 h, measured here: daughter cell gate response, at 10 µM, stronger effect = higher value, 100 means same as DMSO control

Row | Compound | GFP response relative to DMSO
15 | CCN(C(=O)c1ccccc1Cl)c1ccccc1 | 104%
16 | CCN(CC)CCNC(=O)Cn1c(-c2ccccn2)nc2ccccc21 | 98.7%
17 | Nc1cc(N)nc(SCC(=O)N2CCc3ccccc32)n1 | 97.6%
18 | N#C/C(=C\c1ccc(N2CCOCC2)o1)c1ccccc1 | 102%
19 | CS(=O)(=O)N1CCc2cc(C(=O)Nc3ccc(COCC(F)(F)F)cc3)ccc21 | 97.2%
20 | CCc1noc(C)c1C(=O)Nc1nc(-c2ccc(Cl)cc2Cl)cs1 | 96%
21 | O=C(O)c1ccc2c3c(ncnc13)-c1ccccc1C2=O | 130%
22 | Cc1ccc(NC(=O)c2ccccc2)cc1 | 100%
23 | Cc1ccc(C)c(-c2nnc(NC(=O)c3ccc([N+](=O)[O-])o3)o2)c1 | 114%
24 | COc1ccc(N2C(=O)C(Cl)=C(Oc3cccc(OC)c3)C2=O)cc1 | 203%
25 | Cc1cc(C)c(S(=O)(=O)ON2C(=O)c3ccccc3C2=O)cc1C | 209%
26 | O=C(COC(=O)/C=C/c1cccs1)Nc1nc(-c2ccccc2)cs1 | 101%
27 | CCOc1ccccc1/C=C/C(=O)c1ccc(Cl)cc1 | 99.2%
28 | O=C(NC(=S)NNC(=O)c1cnccn1)c1ccc(F)cc1 | 234%
29 | Cc1ccc(Nc2c(-c3ccccn3)nc3ccc(C)cn23)cc1 | 137%
30 | O=c1/c(=C/c2cccc3ccccc23)sc2ncnn12 | 177%
31 | Cc1c(NC(=O)/C(C#N)=C/c2c(N3CCCCC3)nc3ccccn3c2=O)c(=O)n(-c2ccccc2)n1C | 94.4%
32 | CS(=O)(=O)N1N=C(c2ccco2)CC1c1ccc(Br)cc1 (centres undefined) | 104%
33 | O=C(Oc1ccnc2cc(Cl)ccc12)N1CCCCCC1 | 111%
34 | Cc1c([N+](=O)[O-])cnc(Sc2ccccc2)c1[N+](=O)[O-] | 120%

Row | Compound | GFP response relative to DMSO
35 | Cc1cc(C(=O)Nc2nc(-c3ccccn3)cs2)ccc1[N+](=O)[O-] | 149%
36 | COc1cc(/C=C/C(=O)c2c(O)cc(C)oc2=O)cc(OC)c1O | 104%
37 | COc1ccc2ccccc2c1/C=N/Nc1cccc(C(=O)O)c1 | 99.1%
38 | CCn1c(=O)c(C(=O)NC(C)C)c(O)c2ccccc21 | 100%
39 | CCOc1cc(N2CCOCC2)c(OCC)cc1NC(=O)C(NC(=O)c1ccco1)C(C)C (centres undefined) | 95.6%
40 | CNC(=O)/C(C#N)=C/c1c(N(Cc2ccccc2)Cc2ccccc2)nc2c(C)cccn2c1=O | 95.9%
41 | O=C(COc1ccccc1)N1CCN(c2ncnc3c2cnn3-c2ccccc2)CC1 | 102%
42 | O=S(=O)(c1ccc(Oc2ccccc2)cc1)N1CCOCC1 | 95.6%
43 | O=S(=O)(/N=C(/Nc1ccc(F)cc1F)c1ccc(Cl)cc1)c1ccccc1 | 96.5%
44 | CC(=O)Nc1cccc(Oc2ccc(-c3noc(C)n3)cc2)c1 | 99.1%
45 | C/C(=N/NC(=O)c1ccc(C(C)(C)C)cc1)c1ccccn1 | 197%
46 | O=C(Sc1cccc2cccnc12)c1ccccc1Br | 144%
47 | CCOc1cc(-c2nc3cc(C)ccn3c2NCC2CCCO2)ccc1O (centres undefined) | 91.3%
48 | Oc1ccccc1/C=N/c1c(-c2ccco2)nc2ccccn12 | 97.2%
49 | Cc1ccc(C2=NN(S(C)(=O)=O)C(c3ccc4c(c3)OCO4)C2)cc1 (centres undefined) | 115%
50 | COc1ccccc1NC(=O)Cn1nnc(-c2ccccc2NC(=O)c2ccco2)n1 | 87.9%
51 | Cc1ccc(C(=O)N/C(=C/c2ccco2)C(=O)N2CCOCC2)cc1 | 106%
52 | COc1ccc(-c2cc3cc(C(=O)O)ccn3c2C(=O)c2ccccc2)cc1 | 106%
53 | COc1ccccc1C(=O)NNC(=S)NC(=O)c1cccs1 | 181%
54 | CC(=O)Oc1c(C)cc(Cl)cc1C(=O)Nc1ccc([N+](=O)[O-])cc1Cl | 92%

From PubChem BioAssay
